High-throughput results deposited in PubChem by several laboratories.
The list is not random: actives were taken first. Their share in the collection is about 2.4%.
SR-BI HDL uptake: inhibitors of mouse SR-BI mediated HDL lipid uptake; ldlA[mSR-BI] CHO cells, DiI-HDL uptake fluorescence, 3 h; inhibition, % at 12.5 µM; 320,000 compounds, 0.96% hits;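 active = mean replicate inhibition of at least 70% and a set share of replicates each scoring 70 or more; inconclusive = meets just one of the two criteria; inactive = fails both criteria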
Target sequence (Q61009 whole entry, looked up): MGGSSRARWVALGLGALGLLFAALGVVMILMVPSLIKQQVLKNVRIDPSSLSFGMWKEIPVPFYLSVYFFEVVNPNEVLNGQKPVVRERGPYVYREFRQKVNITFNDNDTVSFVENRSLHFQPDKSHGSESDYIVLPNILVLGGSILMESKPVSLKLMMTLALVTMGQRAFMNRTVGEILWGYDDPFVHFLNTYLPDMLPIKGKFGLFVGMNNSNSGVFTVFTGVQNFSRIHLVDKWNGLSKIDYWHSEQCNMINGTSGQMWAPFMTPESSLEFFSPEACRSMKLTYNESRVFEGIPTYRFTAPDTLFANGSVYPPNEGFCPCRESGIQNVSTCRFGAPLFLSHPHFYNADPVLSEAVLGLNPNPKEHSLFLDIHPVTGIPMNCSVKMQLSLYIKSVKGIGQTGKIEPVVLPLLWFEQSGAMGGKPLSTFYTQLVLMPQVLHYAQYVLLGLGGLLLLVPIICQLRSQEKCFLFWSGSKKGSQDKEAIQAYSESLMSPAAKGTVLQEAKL
m5-HT2A agonist: agonists of mouse serotonin 5-HT2A receptor (HTR2A) | 360,000 compounds, 0.66% hits | P35363 | activation, % at 7.6 µM | CHO-K1 mHTR2A beta-arrestin complementation, luminescence; percent of 30 µM serotonin response;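 active = activation above a run cutoff, the mean activation of all tested compounds plus 3 SD, cut at about 14% in these data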
Ins promoter up: MIN6 insulin promoter up-regulation; 190,000 compounds, 0.3% hits; z-score at 5 µM; MIN6 insulin promoter-GFP reporter, high-content imaging; active compounds read high; AID 1625;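 active = z-score above 3 at 5 µM with at least 500 cells counted in the well; inconclusive = wells under 500 cells, flagged as cytotoxic or low count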
MIN6 prolif: inducers of beta-cell replication in MIN6 cells | proliferation, % at 10 µM | 330,000 compounds, 0.29% hits | MIN6 cells proliferation, ATPlite luminescence, 48 h; cells starved in 0.2% serum; 100% = growth in 10% serum;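 active = compounds whose signal lies at least 3.5 SD above the mean of all wells on their plate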
SR-BI DiI-HDL act: activators of SR-BI mediated HDL lipid uptake. CHO ldlA[mSR-BI] cells, DiI-HDL uptake fluorescence, 3 h; 100 = double the neutral-control signal. activation, % at 12.5 µM. 320,000 compounds, 0.096% hits. AID 504775;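 active = mean replicate activation of at least 60% and every replicate at or above 60%; inconclusive = mean or all-replicate condition met, but not both; inactive = mean below 60% and not all replicates reaching 60%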
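Material – SR-BI-overexpressing, LDLR-lacking CHO cells · Medium – BSA-supplemented, HEPES-buffered Ham's F12, pH 7.4 · Doses – single concentration · Times – compound with DiI-HDL co-incubation, 3 h at 37 °C · Measured by – bottom-read fluorescence, 550/595 nm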
Calb FLC: C. albicans growth modulation with fluconazole; growth inhibition, % (no concentration beside the values); AID 1979; 300,000 compounds, 0.57% hits; C. albicans CaCi-2 + fluconazole, Alamar Blue growth, 48 h;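 active = growth inhibition above about 58% in most replicates, limit read from the data, passing the limit was not always enough; inconclusive = exactly half the replicates above a set limit; inactive = most replicates below a set limit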;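 also: all wells also contain fluconazole at 8 µg/ml as a sub-toxic cotreatment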
Large screens that a line does not name were inactive.

CC(=O)Oc1ccc2ccc3ccc(C(C)=O)cc3c2c1	none (no result: Ins promoter up, MIN6 prolif, Calb FLC)
Cc1cccc(C(=O)NNC(=O)c2ccc(Cl)cc2)c1O	SR-BI HDL uptake 75
O=C(Oc1ccc(Cl)c2cccnc12)N1CCOCC1	none
C#CCOC(=O)CCC(=O)NCCc1ccccc1	none
CCCCC1S/C(=N/N=C/c2ccco2)NC1=O (configuration not stated)	Calb FLC 100
COc1cccc(CNc2ccc3[nH]c(=O)[nH]c3c2)c1OCc1ccc(F)cc1	none (no result: Ins promoter up)
Cc1c(NS(=O)(=O)c2cccs2)cccc1-c1nc2cccnc2s1	none (no result: SR-BI HDL uptake, SR-BI DiI-HDL act)
O=c1[nH]c2ccc(NCc3ccccc3OCc3ccc(Cl)cc3)cc2[nH]1	SR-BI HDL uptake 71.7 (no result: Ins promoter up)
COc1ccc(OC)c(C2=NOC(C(=O)NCC3CCCO3)C2)c1 (configuration not stated)	Ins promoter up 3.7
O=C(CSC(=S)N1CCOCC1)Nc1nc(=O)c2ccccc2s1	Calb FLC 51.9 (no result: SR-BI HDL uptake, m5-HT2A agonist, SR-BI DiI-HDL act)
CCOC(=O)N1CCN(C(=O)c2cc(S(=O)(=O)N3CCCC3)cn2C)CC1	Ins promoter up 3
CCOc1cc(C(=O)Nc2cccc(C(C)=O)c2)ccc1OCC(=O)N1CCCCC1	SR-BI HDL uptake 74
COc1ccc(-c2nc(-c3cccc(C)c3)nc(Cl)c2C#N)cc1	none (no result: SR-BI HDL uptake, m5-HT2A agonist, MIN6 prolif, SR-BI DiI-HDL act, Calb FLC)
C/C(=N\NC(=O)c1c(Br)c(C)nn1C)c1ccc(NC(=O)C(C)Oc2ccc(Cl)cc2C)cc1 (configuration not stated)	SR-BI HDL uptake 76.2
CC1CCCCC1NC(=O)CN(C)S(=O)(=O)c1ccc2c(c1)CCC(=O)N2 (configuration not stated)	none (no result: Ins promoter up)
COc1ccc(OC)c(C2=NOC(C(=O)N3CCN(c4ccccc4)CC3)C2)c1 (configuration not stated)	SR-BI HDL uptake 71
O=C(Oc1c(Cl)cc(Cl)c2cccnc12)c1ccco1	Calb FLC 101
Cc1ccc(S(=O)(=O)c2cccc(S(=O)(=O)N3CCCC3)c2)cc1S(=O)(=O)N1CCCC1	Ins promoter up 3
COC(=O)c1sc2nc3c(cc2c1N)COC(C)(C)C3	SR-BI DiI-HDL act 170.5
Cc1c(C(=O)Nc2ccncc2)sc2nc(-c3ccc(F)cc3)cn12	SR-BI HDL uptake 77
CC[C@H]1C(=O)[C@@H](Cc2ccccc2)[C@@H]2CCN3C(=O)CCC[C@H]1[C@H]23	none (no result: Ins promoter up, MIN6 prolif, Calb FLC)
COc1ccc(NC(=O)Nc2nc3c(s2)CCCC3)cc1	Calb FLC 80
Cc1ccc2c(c1)[C@@H]1[C@H](CO2)[C@H](c2ccccc2)[C@]2(C)C(=O)N[C@H](C)C(=O)N12	none (no result: Ins promoter up, Calb FLC)
OC(c1cc(-c2ccc(Cl)cc2)nc2ccccc12)C1CCCCN1 (configuration not stated)	Calb FLC 94 (no result: MIN6 prolif)
COc1ccc(Nc2nc(-c3ccncc3)nc3ccccc23)cc1	SR-BI HDL uptake 80 (no result: Ins promoter up, Calb FLC)
O=C(O)C1C2C=CC(C2)C1C(=O)Nc1ccc2c(c1)OCCO2 (configuration not stated)	none (no result: Ins promoter up)
CCN(CC)c1ccc(CNCc2cccs2)cc1	none
COc1ccc(NC(=O)Nc2cc3oc4ccccc4c3cc2OC)cc1	SR-BI HDL uptake 98.1
O=C(Nc1ccccn1)c1cc(-c2cccnc2)nc2ccc(Br)cc12	none
Cc1ccc(S(=O)(=O)NCCCCCCNS(=O)(=O)c2ccc(C)cc2)cc1	none (no result: SR-BI HDL uptake, Ins promoter up, MIN6 prolif, SR-BI DiI-HDL act, Calb FLC)
O=C(NC1CC2CCCC(C1)N2Cc1cccs1)c1ccc([N+](=O)[O-])cc1 (configuration not stated)	none (no result: SR-BI HDL uptake, m5-HT2A agonist, SR-BI DiI-HDL act)
CC(=O)Nc1ccc(NC(=O)c2cc(-c3ccc(C)c(C)c3O)n[nH]2)cc1	SR-BI HDL uptake 73 (no result: Ins promoter up)
COc1ccc(NC(=O)c2ccc3c(c2)OCCO3)cc1OC	none (no result: Ins promoter up)
COc1cc(N2C(=O)C=CC2=O)c(OC)cc1Cl	none
COc1cc(NC(=O)c2ccco2)ccc1NC(=O)c1ccccc1Cl	none
CCN(CC)C(=O)C1CCCN(c2ccc([N+](=O)[O-])cc2[N+](=O)[O-])C1 (configuration not stated)	none
CC1(C(=O)Nc2ccc(Cl)c(Cl)c2)CCN1C(=O)Cc1ccc(-c2ccccc2)cc1 (configuration not stated)	none (no result: SR-BI HDL uptake, Ins promoter up, MIN6 prolif, SR-BI DiI-HDL act, Calb FLC)
O=C(Oc1c(CN2CCOCC2)cc(Cl)c2cccnc12)c1cccs1	Calb FLC 101
Cc1ccc(-n2c3c(c(=O)[nH]c2=O)C(C(F)(F)F)(C(F)(F)F)NC(=O)N3)cc1	Ins promoter up 3.01
COc1cc2c(cc1NC(=O)/C=C/c1ccccc1)oc1ccccc12	SR-BI HDL uptake 79.9, Calb FLC inconclusive
Cc1ccccc1C(=O)Nc1cccc(C(=O)N/N=C/c2cc(Cl)cc([N+](=O)[O-])c2O)c1	SR-BI HDL uptake 102
COC(=O)C1(Cc2ccc3c(c2)CCC3)Cc2ccc3c(c2C1=O)CCC3 (configuration not stated)	none (no result: Ins promoter up, MIN6 prolif, Calb FLC)
COC(=O)c1ccc(NS(=O)(=O)c2cc(-c3cc(C)no3)ccc2OC)cc1	Calb FLC 88 (no result: Ins promoter up)
CC(=O)OC1CCC2(C)C(CCC3C2CC(=O)C2(C)C3CC(C3CCCC3=O)C2C(C)=O)C1 (configuration not stated)	none (no result: Ins promoter up, MIN6 prolif, Calb FLC)
CCS(=O)(=O)c1ccc(N=Nc2ccc(O)c3ncccc23)c(OC)c1	Ins promoter up inconclusive, Calb FLC inconclusive
CCOC(=O)C1=C(COC(=O)/C=C/c2cc(OC)c(OC)c(OC)c2)NC(=O)NC1C (configuration not stated)	SR-BI HDL uptake 81 (no result: Ins promoter up)
CCOC(=O)[C@]12CCCC=C1N(Cc1ccco1)C(=O)[C@H](CC(=O)NCCC(C)C)C2	none (no result: SR-BI HDL uptake, Ins promoter up, MIN6 prolif, SR-BI DiI-HDL act, Calb FLC)
Cc1ccc(NC(=O)COCC(=O)Nc2ccc(F)cc2)cc1	none (no result: Ins promoter up)
COc1ccc(-c2nc(CN3CCN(c4cc(C)nc(C)c4)CC3)c(C)o2)c2ccccc12	Calb FLC 84
COc1ccc(S(=O)(=O)N2CCc3ccccc32)cc1C(=O)N1CCOCC1	none (no result: Ins promoter up)
COC(=O)c1sc(S(=O)(=O)N2CCCCC2C)c(C(=O)OC)c1C (configuration not stated)	none (no result: Ins promoter up, Calb FLC)
C=CCOC(=O)N1CCC2CC1c1cc(-c3cccc(C)c3)ccc12 (configuration not stated)	none (no result: Ins promoter up, MIN6 prolif, Calb FLC)
O=c1ccc(-c2nc3ccccc3n2C(CCc2ccccc2)c2nc3ccccc3[nH]2)c[nH]1 (configuration not stated)	none (no result: SR-BI HDL uptake, Ins promoter up, MIN6 prolif, SR-BI DiI-HDL act, Calb FLC)
COc1cc(NC(=O)c2ccc(Cl)cc2)c(OC)cc1Cl	SR-BI HDL uptake 74
Cc1cc(NC(=O)c2cccnc2)ccc1NC(=O)c1cc2ccccc2o1	none (no result: Ins promoter up)
CCc1ccc(NC(=O)CCc2c(C)nn(-c3ccc(N4CCCCC4)nn3)c2C)cc1	SR-BI HDL uptake 80.9 (no result: Ins promoter up)
CCc1noc(C)c1C(=O)N(Cc1ccccc1)c1c(N)n(CCOC)c(=O)[nH]c1=O	none (no result: Ins promoter up)
O=C(Nc1sc2c(c1C(=O)c1ccc(Cl)cc1)CCCC2)c1cccnc1	Calb FLC 84
Cc1ccc(Nc2nc(N/N=C/c3c[nH]c4ccccc34)nc(N3CCOCC3)n2)cc1	SR-BI HDL uptake 110
Cc1nc2sc(C(c3cccc(F)c3)N3CCCC(C)C3)c(O)n2n1 (configuration not stated)	Calb FLC 85 (no result: SR-BI HDL uptake, SR-BI DiI-HDL act)
